Bioassay records deposited in PubChem by Sanford-Burnham Center for Chemical Genomics.
This is a sample that favours compounds with a hit; in the whole collection about 2% have one here.
SUMO1-SIM PPI: alters human SUMO1 binding to SIM partners; AID 602429; inhibition, % at 20 µM; 360,000 compounds, 0.33% hits; P63165; SUMO1 binding to a labelled peptide, TR-FRET, 1 h; in the data active = inhibition above about 37%
Target sequence (P63165 whole entry, looked up): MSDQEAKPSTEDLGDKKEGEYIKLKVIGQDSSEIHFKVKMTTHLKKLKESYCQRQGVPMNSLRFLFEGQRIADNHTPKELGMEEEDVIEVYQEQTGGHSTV
LMPTP block: LMPTP (human) inhibition; inhibition, % at 20 µM; P24666; recombinant LMPTP-A, OMFP fluorogenic substrate, fluorescence intensity; AID 651560; 360,000 compounds, 0.22% hits;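 active = compounds that cut the enzyme signal by at least half of the control window in the single-dose screen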;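 also: plate controls were DMSO wells with enzyme plus substrate for no effect and substrate without enzyme for full effect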
Target sequence (P24666 whole entry, looked up): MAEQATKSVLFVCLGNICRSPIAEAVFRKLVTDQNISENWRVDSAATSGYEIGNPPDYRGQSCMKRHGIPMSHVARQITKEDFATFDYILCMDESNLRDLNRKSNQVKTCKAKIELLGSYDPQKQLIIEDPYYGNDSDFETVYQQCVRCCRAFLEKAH
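Assay system: LMPTP-A, protein tyrosine phosphatase of low molecular weight / Medium: pH 6.0 Bis-Tris buffer with DTT and Triton X-100 / Schedule: 50 min enzyme reaction at room temperature, protected from light / Measured by: endpoint fluorescence intensity from OMFP dephosphorylation / Read-out basis: % inhibition relative to no-enzyme and uninhibited control wells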
STEP block: STEP (human) phosphatase inhibition; P54829; recombinant STEP, OMFP fluorogenic substrate, fluorescence; inhibition, % at 20 µM; 360,000 compounds, 0.25% hits; AID 588621;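 active = inhibition at 20 µM, scaled per plate between control wells, above about 37%, limit read from the data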;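 also: 0% = DMSO with enzyme and substrate and 100% = substrate only without enzyme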
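medium = Bis-Tris buffer pH 6.0, 2.5 mM DTT, 0.005% Tween 20 | test system = STEP (striatal-enriched tyrosine phosphatase) enzyme, cell-free | measure = normalized % inhibition | compound dosing = 20 µM, 1% DMSO | also added = 25 µM OMFP | schedule = reaction 20 min, ambient temperature | measured by = fluorescence read at 480 nm ex / 540 nm em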
Scp1 inh: Scp-1 (human) phosphatase inhibition. AID 493091. inhibition, % at 20 µM. Q9GZU7. Recombinant Scp1, phosphopeptide, malachite green phosphate absorbance. 340,000 compounds, 0.88% hits;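 active = inhibition above about 50% at 20 µM, limit read from the data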;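 also: plate controls were DMSO wells with enzyme for no effect and wells lacking enzyme for full effect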
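System: truncated SCP-1 phosphatase (76-261aa); medium: Tris acetate buffer pH 5.5 with MgCl2 and Tween-20; incubation: 45 min room-temperature reaction, 5 min colour, 30 min stabiliser; compound: single 20 µM dose, 1% DMSO; reagent: Phosphorylated 17-residue peptide substrate; read-out: % inhibition at 20 µM; technique: colorimetric free-phosphate detection, absorbance 630 nm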
DNMT1 block: inhibitors of human DNMT1; P26358; DNMT1 molecular beacon, Hinp1I cleavage, fluorescence; 360,000 compounds, 0.83% hits; inhibition (reported as % activation of signal), % at 10 µM; in the data active = inhibition above about 50%
CSN inh: blocks human CSN-mediated cullin deneddylation | Q92905 | Purified CSN, SCF-Nedd8-OG deneddylation, fluorescence polarization | inhibition, % at 12.5 µM | 360,000 compounds, 0.38% hits | AID 651999;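 active = pattern-corrected inhibition above about 35%, with an unprinted fluorescence ratio check between 0.5 and 1.5, limit read from the data, passing the limit was not always enough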;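 also: 0% = enzyme with substrate and 100% = substrate without enzyme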
Target sequence (Q92905 whole entry, looked up, one chain of several): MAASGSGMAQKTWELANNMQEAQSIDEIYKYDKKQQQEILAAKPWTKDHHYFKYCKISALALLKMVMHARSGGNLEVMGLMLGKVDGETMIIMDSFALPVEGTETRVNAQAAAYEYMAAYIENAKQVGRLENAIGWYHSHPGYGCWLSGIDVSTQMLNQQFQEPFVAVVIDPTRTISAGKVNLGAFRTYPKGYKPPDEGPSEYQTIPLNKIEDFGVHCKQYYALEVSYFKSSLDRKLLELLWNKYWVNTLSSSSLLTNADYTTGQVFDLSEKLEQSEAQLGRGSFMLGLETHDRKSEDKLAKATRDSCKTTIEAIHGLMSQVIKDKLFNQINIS
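Test system: Human Csn5 produced in HEK293T cells | Compound: 12.5 µM single point | Times: 90 min, room temperature | Signal: Fluorescence polarization readout | Read-out basis: % inhibition of substrate cleavage by Csn5 | Controls: no-enzyme wells high, enzyme-with-substrate wells low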
Starred values were filed as active, the others as inactive; / = not tested or not shown; + = active, no number; ! = repeats disagree.

SMILES	SUMO1-SIM PPI	LMPTP block	STEP block	Scp1 inh	DNMT1 block	CSN inh
CCCNC(=O)NC1CCCc2ccccc21 (stereo not drawn)	-2	-2	0	1	1	-5
Cc1cccc(Oc2cc([N+](=O)[O-])cc3c2C(=O)Nc2ccccc2O3)c1	-2	5	-5	36	1	39*
C#CCOCCOCCOCCNc1nc(N2CCN(C(=O)CCCCCCCCCCNC(=O)[C@H]([C@@H](C)CC)n3cc(CCCCCN)nn3)CC2)nc(N2CCN(C(=O)CCCCCCCCCCNC(=O)[C@H]([C@@H](C)CC)n3cc(CCCCN=C(N)N)nn3)CC2)n1	79*	3	5	/	-130	116*
O=C(O)COc1ccc(/C=N/n2c(COc3ccccc3)nc3ccccc3c2=O)cc1	57*	-2	-5	1	0	0
Cc1ccc(NC(=O)Nn2cnnc2)cc1Cl	49*	0	-2	-6	2	0
CC(C)c1nc(SCC(=O)Nc2ccc(C(=O)O)cc2)c2c3c(sc2n1)CCCC3	32	53*	1	17	1	5
C/C(=N\NC(=O)c1cc2ccccc2cc1O)c1cc2ccccc2o1	2	9	11	90*	-15	3
O=C(NCc1ccco1)c1cccc2c1C(=O)c1ccc(/C=C/c3ccccc3)cc1S2(=O)=O	-10	5	-2	75*	13	55*
CC(C)(C)OC(=O)N1CCc2onc(-c3ccc(-n4cc(C5=CCCCC5)nn4)cc3)c2C1=O	-1	0	/	/	/	1
CN1CCCCC1(C)C(=O)NCc1ccc(F)cc1 (stereo not drawn)	1	-3	0	/	-3	1
COc1ccc(-n2c(SCC(=O)Nc3cccc(S(N)(=O)=O)c3)nc3ccccc3c2=O)cc1OC	37*	0	-1	-5	-3	-2
CC(C)S(=O)(=O)CC(=O)c1ccc(Cl)cc1	0	0	-1	0	4	2
Cn1c(C(=O)NN)cc2cc(OCc3ccccc3)ccc21	-2	-1	1	-5	-2	3
COc1ccc(C=C2SC(=S)NC2=O)cc1	-7	-2	-4	11	-1	-2
NC1=NC[C@H](Cc2ccc(O)cc2)N1CCc1cccc(F)c1	4	-2	-2	1	3	-3
Cc1ccc(C(=O)CCC(=O)OCC(=O)N(C)c2c(N)n(Cc3ccccc3)c(=O)[nH]c2=O)cc1	0	0	3	-7	-1	0
O=C(NCc1cccc(F)c1)C1CCC(=O)N(C2CC2)C1 (stereo not drawn)	1	-1	0	-8	1	-3
Cc1ccc(N/C(N)=N/c2nc(C)cc(N3CCCCC3)n2)c(C)c1	-1	2	8	-3	5	-2
Cc1nc(-c2cc(C#N)c(=O)[nH]c2C)cs1	0	-2	0	-10	-3	1
Cc1cc(C)n2nc3nc(N4CCCCC4)nc(-c4ccco4)c3c2n1	11	32	4	43	54*	5
COC(=O)c1cc(S(=O)(=O)N2CCN(c3ccccc3OC)CC2)cn1C	2	-1	-1	-6	-2	1
COc1ccc(O)c(/C=N/NC(=O)c2ccc(OCc3cccc(Br)c3)cc2)c1	1	13	33	96*	52*	12
CCOC(=O)c1sc2nc(OCCN3CCOCC3)cc(C)c2c1N	10	57*	/	/	/	1
CC(=O)N1CCc2c(sc(NC(=O)C3CC3)c2-c2nc3ccccc3s2)C1	-1	13	3	-15	-12	44*
COC(=O)c1cc(S(=O)(=O)N2c3ccccc3CC2C)cn1C (stereo not drawn)	3	0	2	-12	1	38*
SMILES	SUMO1-SIM PPI	LMPTP block	STEP block	Scp1 inh	DNMT1 block	CSN inh
CCCC(C(=O)NCc1ccc(OC)cc1)N(Cc1ccco1)C(=O)c1snc(C(N)=O)c1N (stereo not drawn)	51*	-1	2	-11	-3	6
O=C(Cc1cccs1)Nc1nncs1	10	-1	-2	-2	9	-1
O=C(O)c1cc(O)c2c(c1)[C@H]([C@H]1c3cc(C(=O)O)cc(O)c3C(=O)c3c(O[C@@H]4O[C@H](CO)[C@@H](O)[C@H](O)[C@H]4O)cccc31)c1cccc(OC3O[C@H](CO)[C@@H](O)[C@H](O)[C@H]3O)c1C2=O (stereo partly drawn)	116*	94*	98*	92*	97*	-1
CN(Cc1c(C(=O)N/N=C/c2ccccc2O)nnn1-c1nonc1N)C1CCCCC1	3	1	0	/	59*	2
CCN1CCN(C(=O)c2ccc3c(c2)N(Cc2ccccc2F)C(=O)c2ccccc2S3(=O)=O)CC1	-7	-1	-2	-5	-2	8
O=C(CN1CCN(S(=O)(=O)c2ccccc2F)CC1)NC1CCCC1	-3	-1	-2	-2	-1	-9
COc1cc(C(=O)NCC(c2ccccc2)N(C)C)ccc1OCC(=O)N1CCOCC1 (stereo not drawn)	4	1	-1	-6	7	0
O=C(CC12CC3CC(CC(C3)C1)C2)Nc1ccccc1N1CCOCC1	10	1	1	15	2	1
Cc1cccc(-c2oc3ccc(-c4ccc5c(c4)OCO5)cc3c2/C=C/c2ccc(N)cc2)c1	0	1	-4	4	-34	0
CC(OC(=O)Cc1c[nH]c2ccccc12)C(=O)Nc1ccccc1[N+](=O)[O-] (stereo not drawn)	-30	2	2	-8	0	-4
COc1cc(NS(=O)(=O)c2ccc(NS(=O)(=O)c3ccc(NC(C)=O)cc3)cc2)nc(OC)n1	7	-3	1	-8	2	3
COC1=CC(=O)C(O)=C(CCCCCCC/C=C/CCCCCCCC2=C(O)C(=O)C=C(OC)C2=O)C1=O	79*	69*	10	88*	82*	7
COc1ccc(CN(CC2CCCO2)C(=O)c2cc3sccc3n2C)c(OC)c1 (stereo not drawn)	0	1	-2	-7	-1	3
